From PubChem BioAssay
Most compounds without a hit are left out; they make up all but 2.8% or so of the library.
MC4R barr agon: agonists of human melanocortin 4 receptor (MC4R) beta-arrestin; U2OS MC4R beta-arrestin complementation, luminescence; percent of melanotan II response, DMSO zero; AID 540308; P32245; activation, % at 8.9 µM; 360,000 compounds, 0.98% hits;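 active = activation above a per-plate cutoff, the mean activation of sample wells on that plate plus 3 SD, cut at about 8% in these data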
Target sequence (P32245 whole entry, looked up): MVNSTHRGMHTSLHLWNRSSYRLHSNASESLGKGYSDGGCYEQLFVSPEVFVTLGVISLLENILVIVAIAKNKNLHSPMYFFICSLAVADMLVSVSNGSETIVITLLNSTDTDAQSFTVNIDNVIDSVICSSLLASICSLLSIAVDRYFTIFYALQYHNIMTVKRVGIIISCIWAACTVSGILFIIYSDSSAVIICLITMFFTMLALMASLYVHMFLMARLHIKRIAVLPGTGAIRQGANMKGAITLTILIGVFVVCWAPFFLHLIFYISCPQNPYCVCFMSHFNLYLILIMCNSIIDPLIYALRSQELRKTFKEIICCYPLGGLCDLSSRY
MC4R antagonist: antagonists of human melanocortin 4 receptor (MC4R); 360,000 compounds, 0.48% hits; AID 540295; MC4R-expressing cells, MTII-stimulated cAMP, LANCE TR-FRET; inhibition, % at 6.5 µM; P32245;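 active = inhibition above its plate's cutoff, the mean of tested wells on that plate plus 3 SD, cut at about 29% in these data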;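 also: 0% = Melanotan II alone and 100% = Melanotan II plus saturating MCL0020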
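Assay system: human MC4R-expressing U2OS cells; reagent: Melanotan II stimulation of cells; dosing: 6.5 µM single dose; timing: compound 30 min, challenge 1 h, detection 1 h; signal: TR-FRET cAMP assay; replicates: one well per compound, no replicates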
HTR2A ag: activates the mouse 5-HT2A serotonin receptor. P35363. CHO-K1 mHTR2A beta-arrestin complementation, luminescence; percent of 30 µM serotonin response. activation, % at 7.6 µM. 360,000 compounds, 0.66% hits. AID 624169;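 active = activation above a run cutoff, the mean activation of all tested compounds plus 3 SD, cut at about 14% in these data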;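 also: 0% = plate median of compound wells and 100% = 30 µM serotonin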
EBI2 antag: antagonists of human EBI2 receptor; AID 651636; EBI2 beta-arrestin recruitment, luminescence, 7a,25-OHC stimulated; P32249; inhibition, % at 5 µM; 360,000 compounds, 0.81% hits; in the data active = inhibition above about 38%;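 also: enzyme fragment complementation signal reports receptor beta-arrestin coupling in cells; 0% = agonist plus DMSO wells and 100% = wells without agonist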
U2OS cAMP counter: nonselective cAMP signaling inhibitor, MC4R antagonist counter-screen; shares compounds with MC4R antagonist; parental U2OS, forskolin cAMP, LANCE TR-FRET; inhibition, % at 6.5 µM; 1,600 compounds, 26% hits;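 active = mean inhibition over triplicates above the low-control well mean plus 3 SD, set per campaign, cut at about 13% in these data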;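 also: signal is single emission at 671 nm which falls as cellular cAMP rises; 0% = forskolin-stimulated wells and 100% = buffer without forskolin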
MC4R cAMP antag: human MC4R cAMP antagonism confirmation; 1,600 compounds, 27% hits; inhibition, % at 6.5 µM; MC4R-expressing cells, MTII-stimulated cAMP, TR-FRET; shares compounds with MC4R antagonist; in the data active = inhibition above about 29%;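 also: 0% = agonist stimulated wells alone and 100% = agonist stimulated wells plus saturating reference antagonist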
Starred values were filed as active, the others as inactive; · = no result given.

SMILES	MC4R barr agon	MC4R antagonist	HTR2A ag	EBI2 antag	U2OS cAMP counter	MC4R cAMP antag
CCOc1ccccc1N(C(=O)c1snc(C(N)=O)c1N)C(C(=O)NCc1ccccc1)c1ccc(O)cc1 (stereo not given)	-2	31*	1	7	2	5
CN(C)S(=O)(=O)c1ccc(Cl)c(NC(=O)COC(=O)CNS(=O)(=O)c2c(F)cccc2F)c1	-1	16	-2	-7	·	·
CCC(C)(C)C1CCC2(CC1)NC(=O)N(CC(=O)N(C)Cc1ccc3c(c1)OCCO3)C2=O (stereo not given)	5	8	0	8	·	·
S=c1[nH]ccc2ccccc12	-2	29*	-1	0	-3	0
COc1ccccc1/C=C(/NC(=O)c1ccccc1)C(=O)NCCN1CCOCC1	-2	-7	8	-8	·	·
O=C(C[C@H]1CC[C@@H]2[C@H](COC[C@H](O)CN2Cc2cccc(F)c2)O1)NCc1cccc(F)c1	·	·	3	1	·	·
N#Cc1cc2c(nc1SCC(=O)Nc1nccs1)CCCCC2	0	39*	0	7	12	19
CCCc1cc(=O)[nH]c(N2CCN(Cc3ccc4c(c3)OCO4)CC2)n1	0	5	10	3	·	·
CC(C)c1nnc(NC(=O)c2nc(S(=O)(=O)Cc3ccc(F)cc3)ncc2Cl)s1	-3	56*	-3	19	16*	39*
CC1CCCCN1S(=O)(=O)c1cnc(Cl)c(Br)c1 (stereo not given)	-1	33*	-2	-13	13	16
CC1CCN(C(=O)Cn2cnc3c(cnn3C(C)(C)C)c2=O)CC1	3	36*	9	3	-3	1
O=C(CNC(=O)c1ccccc1)OCN1C(=O)c2ccccc2C1=O	1	31*	-9	6	14*	22
CCCc1nn(C)c(C(=O)Nc2cccc(CC)c2)c1Cl	6	6	4	-2	·	·
CC(C)(C)c1ccc(C(=O)O)c(C(=O)c2ccccc2)c1	5	31*	6	-5	3	-8
CCOC(=O)N1CCN(C(=O)C[C@@H]2C[C@@]3(C(=O)OCC)CCC=C3N(Cc3ccco3)C2=O)CC1	·	·	0	-8	·	·
COc1ccc(C[C@@H]2OC3(C=CC(=O)C=C3)O[C@H]2Cc2ccc(OC)cc2)cc1	-3	60*	-5	88*	35*	34*
O=C(CN1CCN(S(=O)(=O)N2CCCCC2)CC1)Nc1ccc(Cl)c(Cl)c1	0	2	-3	25	·	·
O=C(CCl)NNC(=O)c1c(O)c2ccccc2[nH]c1=O	0	31*	-5	-3	-1	-3
Cc1ccc(S(=O)(=O)n2cnc3ccccc32)cc1[N+](=O)[O-]	1	29*	8	-6	-2	-3
CCCC12CN(C(=O)c3ccco3)CC(CCC)(CN(C(=O)c3ccco3)C1)C2=O	1	-1	5	1	·	·
Cc1ccc(S(=O)(=O)NCC(=O)OCC(=O)NC(=O)c2cccn2C)cc1	2	34*	1	-1	26*	40*
COC(=O)c1ccc(N2NC(=O)/C(=C/c3cc(OC)c(OC)c(OC)c3)C2=O)cc1	-2	36*	3	18	1	-3
CC(C)c1ccc(OCC(=O)NC(=S)Nc2ccc3c4c(cccc24)CC3)cc1	0	38*	7	7	20*	37*
O=C1c2ccccc2NC(c2ccccc2Br)N1CCCN1CCOCC1 (stereo not given)	-1	29*	-6	-9	1	1
O=C(CCN1C(=O)c2ccccc2C1=O)c1ccccc1	1	9	3	-5	·	·
SMILES	MC4R barr agon	MC4R antagonist	HTR2A ag	EBI2 antag	U2OS cAMP counter	MC4R cAMP antag
CC1=NOC(=O)/C1=C/c1ccc(-c2ccc(Cl)cc2)o1	-3	63*	-1	5	11	31*
CCOc1ccc2oc(C(=O)O)c(C)c2c1	-2	9	-1	-5	·	·
S=c1nc[nH]c2c1[nH]c1ccccc12	-3	49*	6	-10	4	17
O=C1N(Cc2cccc(Cl)c2)C[C@@H]2C[C@@H](c3cccc4ncccc34)N3CCC[C@@]123	-2	9	-3	37	·	·
O=C(Nc1ccc(Br)cc1F)c1ccncc1	-2	9	-3	-10	·	·
CCOc1ccc(-n2nc3c(=S)[nH]nc(C)c3c2C)cc1	-1	92*	8	-5	55*	107*
O=C(CSc1ccccn1)c1ccc(F)cc1	-3	3	2	-3	·	·
Cc1ccccc1NC(=O)COC(=O)c1ccc(S(C)(=O)=O)c([N+](=O)[O-])c1	-2	47*	5	-5	33*	51*
Cc1ccc(CN(C(=O)c2ccc(Cl)c([N+](=O)[O-])c2)C2CCS(=O)(=O)C2)o1 (stereo not given)	-4	37*	-2	-1	19*	37*
O=C1CC(C(=O)O)S/C(=N\N=C\c2ccc(Br)cc2)N1 (stereo not given)	2	2	0	1	·	·
Cn1c(CCCOc2ccc(Cl)cc2Cl)nnc1SCC(=O)Nc1ccc(F)c(Cl)c1	7	4	0	-1	·	·
S=c1nc[nH]c2c1[nH]c1ccc(Cl)cc12	2	35*	-3	0	3	-4
Cn1ncc2c(NNC(=O)c3ccccc3Cl)ncnc21	-1	5	-1	-6	·	·
COCCN(CCOC)S(=O)(=O)c1ccc(C(=O)Nc2ccc(S(=O)(=O)Nc3nccc(C)n3)cc2)cc1	-2	30*	1	-5	-4	-16
COc1ccc(Nc2nc3ccccc3nc2-n2nc(C)cc2C)cc1	-3	13	-2	-1	·	·
COc1cc(CCCN2C(=S)NC[C@@H]2c2ccccc2)cc(OC)c1OC	-1	10	1	18	·	·
CCOC(=O)c1cc(-c2ccccc2)sc1NC(=O)COC(=O)c1ccc(Cl)c(S(N)(=O)=O)c1	2	29*	2	-1	3	7
CCOC(=O)C1(Cc2cccc(F)c2)CCN(Cc2cnn(CC)c2)CC1	1	29*	-1	4	4	13
O=C(C[C@H]1CC[C@H]2[C@@H](COC[C@@H](O)CN2S(=O)(=O)c2ccc(F)cc2)O1)N[C@@H]1CCN(Cc2ccccc2)C1	·	·	-1	0	·	·
CO/N=C/c1ccc(Sc2ccc(C)cc2)c([N+](=O)[O-])c1	-1	29*	-3	12	-2	-12
CS(=O)(=O)c1nc([N+](=O)[O-])nn1CCCc1ccccc1	-2	34*	0	-8	2	24
COc1ccc(OC(C)C(=O)N2CCCc3ccccc32)cc1 (stereo not given)	2	11	1	3	·	·
CC(C)N(Cc1ccccc1)C(=O)COC(=O)c1cc(S(=O)(=O)N(C)C)ccc1N1CCCC1	0	10	1	0	·	·
